From ChEMBL document CHEMBL4387734, “Design and synthesis of a novel series of cyanoindole derivatives as potent γ-secretase modulators” (Bioorg Med Chem Lett, 2019)
Converted amounts (≈) assume the structure as drawn.

Key:
[1] = Drug concentration in mouse plasma at 30 mg/kg, po measured after 4 hrs by LC/MS/MS method; assay type: ADME, organism-based
Method in brief: (§1)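 Mice dosed orally at 30 mg/kg; plasma and brain sampled 4 h post-dose; compound quantified by qualified research LC–MS/MS; brain/plasma ratio at 4 h.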

Gamma-secretase = experiment: Inhibition of gamma secretase in human SKNBE2 cells expressing human APP695 assessed as reduction in Abeta42 levels incubated for 18 hrs by sandwich ELISA
[2] = Drug concentration in mouse brain at 30 mg/kg, po measured after 4 hrs by LC/MS/MS method; assay type: ADME, organism-based; details: read-out: Drug uptake; method in brief: as §1
Mus musculus [3] = experiment: In vivo inhibition of gamma secretase in mouse assessed as assessed as reduction in Abeta42 levels in brain at 30 mg/kg, po measured after 4 hrs relative to control; assay type: functional
Cytochrome P450 2C8 = molecular target: T1, Cytochrome P450 2C8 (Homo sapiens, UniProt P10632); experiment: Inhibition of CYP2C8 (unknown origin); assay type: ADME
T1 sequence (P10632 whole entry): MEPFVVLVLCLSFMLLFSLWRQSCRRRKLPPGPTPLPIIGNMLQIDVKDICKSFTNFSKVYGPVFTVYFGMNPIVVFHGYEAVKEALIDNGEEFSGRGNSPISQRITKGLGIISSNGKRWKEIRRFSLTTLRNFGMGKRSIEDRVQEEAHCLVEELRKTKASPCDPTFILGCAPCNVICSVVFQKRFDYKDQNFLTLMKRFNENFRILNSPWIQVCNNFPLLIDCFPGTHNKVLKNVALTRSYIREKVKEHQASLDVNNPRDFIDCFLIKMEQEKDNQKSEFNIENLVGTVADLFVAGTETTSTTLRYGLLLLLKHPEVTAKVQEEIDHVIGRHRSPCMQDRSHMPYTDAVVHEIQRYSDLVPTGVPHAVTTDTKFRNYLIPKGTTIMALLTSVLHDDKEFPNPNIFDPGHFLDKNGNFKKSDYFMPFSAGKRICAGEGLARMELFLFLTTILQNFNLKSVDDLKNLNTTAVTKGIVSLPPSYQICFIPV

hERG (KCNH2) = hERG (KCNH2) (Homo sapiens, UniProt Q12809); experiment: Inhibition of human ERG assessed as inhibition of IKr current at 3 uM by patch express assay
Method in brief: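 Human ERG: percent inhibition of IKr current at 3 μM.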

[4] = Cmax in dog at 10 mg/kg, po after 1.6 hrs; assay type: ADME, organism-based, Canis lupus familiaris; set-up: dose 10 mg/kg, route oral; details: in vivo
Method in brief: (§2)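 Dogs given single oral 10 mg/kg dose; plasma concentration followed to obtain Cmax and time of Cmax.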

[5] = Ratio of drug concentration in brain to plasma of mouse at 30 mg/kg, po measured after 4 hrs by LC/MS/MS method; assay type: ADME, organism-based; details: read-out: BPR; method in brief: as §1
[6] = Toxicity in dog assessed as effect on appearance at 10 mg/kg, po; assay type: organism-based, Canis lupus familiaris; details: in vivo
Method in brief: (§3)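 Single oral 10 mg/kg dose in dog; behaviour and appearance observed; plasma liver enzymes ALT and AST monitored.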

Cytochrome P450 2D6 = Cytochrome P450 2D6 (Homo sapiens, UniProt P10635); experiment: Inhibition of CYP2D6 (unknown origin); assay type: ADME
[7] = Toxicity in dog assessed as effect on behavior at 10 mg/kg, po; assay type: organism-based, Canis lupus familiaris; details: in vivo; method in brief: as §3
Cytochrome P450 2C19 = Cytochrome P450 2C19 (Homo sapiens, UniProt P33261); experiment: Inhibition of CYP2C19 (unknown origin); assay type: ADME
[8] = Tmax in dog at 10 mg/kg, po; assay type: ADME, organism-based, Canis lupus familiaris; details: in vivo; method in brief: as §2
[9] = Toxicity in dog assessed as effect on AST level at 10 mg/kg, po; assay type: organism-based, Canis lupus familiaris; details: in vivo; method in brief: as §3
Mus musculus [10] = experiment: In vivo inhibition of gamma secretase in mouse increase in Abeta38 levels in brain at 30 mg/kg, po measured after 4 hrs relative to control; set-up: scale not given: the % may be the effect or the level left
Cytochrome P450 3A4 = Cytochrome P450 3A4 (Homo sapiens, UniProt P08684); experiment: Inhibition of CYP3A4 (unknown origin) using midazolam; assay type: ADME
[11] = Toxicity in dog assessed as effect on ALT level at 10 mg/kg, po; assay type: organism-based, Canis lupus familiaris; details: in vivo; method in brief: as §3
[12] = Metabolic stability in mouse liver microsomes assessed as compound metabolism at 1 uM incubated for 15 mins; assay type: ADME, Microsome; details: read-out: Drug metabolism
Method in brief: (§4)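 Compound at 1 μM incubated 15 min with human, mouse or dog liver microsomes; percent metabolized reported.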

Cytochrome P450 1A2 = molecular target: T2, Cytochrome P450 1A2 (Homo sapiens, UniProt P05177); experiment: Inhibition of CYP1A2 (unknown origin); assay type: ADME
T2 sequence (P05177 whole entry): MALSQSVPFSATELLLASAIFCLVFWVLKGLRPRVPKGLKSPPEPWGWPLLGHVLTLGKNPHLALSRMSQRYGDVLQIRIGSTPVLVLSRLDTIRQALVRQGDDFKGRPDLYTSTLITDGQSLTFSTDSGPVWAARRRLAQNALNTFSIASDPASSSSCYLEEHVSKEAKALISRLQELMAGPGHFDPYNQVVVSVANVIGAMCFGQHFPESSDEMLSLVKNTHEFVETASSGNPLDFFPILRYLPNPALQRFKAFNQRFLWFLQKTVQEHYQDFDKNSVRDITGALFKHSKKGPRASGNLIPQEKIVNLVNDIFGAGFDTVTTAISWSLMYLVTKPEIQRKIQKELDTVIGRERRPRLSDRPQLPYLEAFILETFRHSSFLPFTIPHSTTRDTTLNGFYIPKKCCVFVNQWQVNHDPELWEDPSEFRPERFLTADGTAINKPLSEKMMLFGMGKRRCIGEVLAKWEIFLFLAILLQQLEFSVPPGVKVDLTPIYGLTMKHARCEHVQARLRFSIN

[13] = Kinetic solubility of the compound in pH 7.4 buffer; assay type: physicochemical; details: read-out: Kinetic_solubility
Cytochrome P450 2C9 = Cytochrome P450 2C9 (Homo sapiens, UniProt P11712); experiment: Inhibition of CYP2C9 (unknown origin); assay type: ADME
[14] = Lipophilicity, log P of the compound; assay type: physicochemical; details: octanol/water
Canis familiaris [15] = experiment: In vivo inhibition of gamma secretase in dog assessed as assessed as increase in Abeta38 levels in CSF at 10 mg/kg, po measured after 8 hrs relative to control; assay type: functional, Canis lupus familiaris; set-up: scale not given: the % may be the effect or the level left
Canis familiaris [16] = experiment: In vivo inhibition of gamma secretase in dog assessed as assessed as reduction in Abeta42 levels in cerebrospinal fluid at 10 mg/kg, po measured after 8 hrs relative to control; details: Canis lupus familiaris
[17] = Inhibition of gamma secretase in mouse Neuro2 cells expressing endogenous levels of amyloid precursor protein assessed as reduction in Abeta42 levels incubated for 18 hrs by sandwich ELISA; assay type: cell-based
Method in brief: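 IC50 as concentration reducing Aβ42 by 50%; mean of at least 2 determinations; mouse assay.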

[18] = Fraction of unbound in rat brain
[19] = molecular target: Voltage-gated inwardly rectifying potassium channel KCNH2 (Homo sapiens, UniProt Q12809); experiment: Inhibition of human ERG by receptor binding assay
Method in brief: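 Receptor binding on human hERG channel; IC50 reported.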

[20] = Free drug concentration in mouse brain; assay type: ADME, tissue-based; details: in vivo
Method in brief: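 Free brain concentration calculated as fu,b × total brain level (μM), mouse 30 mg/kg p.o., 4 h.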

[21] = Metabolic stability in dog liver microsomes assessed as compound metabolism at 1 uM incubated for 15 mins; assay type: ADME, Canis lupus familiaris, Microsome; details: read-out: Drug metabolism; method in brief: as §4
[22] = Metabolic stability in human liver microsomes assessed as compound metabolism at 1 uM incubated for 15 mins; assay type: ADME, Microsome; details: read-out: Drug metabolism; method in brief: as §4

Chain of Cytochrome P450 2D6 (P10635 whole entry): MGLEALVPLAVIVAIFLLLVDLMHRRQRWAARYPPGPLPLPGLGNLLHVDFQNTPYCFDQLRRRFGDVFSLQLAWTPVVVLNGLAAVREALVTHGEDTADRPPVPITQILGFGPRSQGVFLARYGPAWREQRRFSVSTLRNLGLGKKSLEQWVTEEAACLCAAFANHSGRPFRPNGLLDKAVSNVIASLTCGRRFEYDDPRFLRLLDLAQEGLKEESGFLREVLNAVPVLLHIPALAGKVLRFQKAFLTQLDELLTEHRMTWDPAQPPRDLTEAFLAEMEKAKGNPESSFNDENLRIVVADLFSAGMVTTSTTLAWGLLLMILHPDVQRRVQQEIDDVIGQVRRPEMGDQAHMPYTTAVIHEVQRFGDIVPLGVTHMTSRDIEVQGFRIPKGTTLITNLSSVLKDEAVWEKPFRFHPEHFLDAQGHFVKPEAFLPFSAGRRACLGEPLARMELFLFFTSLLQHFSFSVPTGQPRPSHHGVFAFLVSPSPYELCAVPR
Chain of Cytochrome P450 2C9 (P11712 whole entry): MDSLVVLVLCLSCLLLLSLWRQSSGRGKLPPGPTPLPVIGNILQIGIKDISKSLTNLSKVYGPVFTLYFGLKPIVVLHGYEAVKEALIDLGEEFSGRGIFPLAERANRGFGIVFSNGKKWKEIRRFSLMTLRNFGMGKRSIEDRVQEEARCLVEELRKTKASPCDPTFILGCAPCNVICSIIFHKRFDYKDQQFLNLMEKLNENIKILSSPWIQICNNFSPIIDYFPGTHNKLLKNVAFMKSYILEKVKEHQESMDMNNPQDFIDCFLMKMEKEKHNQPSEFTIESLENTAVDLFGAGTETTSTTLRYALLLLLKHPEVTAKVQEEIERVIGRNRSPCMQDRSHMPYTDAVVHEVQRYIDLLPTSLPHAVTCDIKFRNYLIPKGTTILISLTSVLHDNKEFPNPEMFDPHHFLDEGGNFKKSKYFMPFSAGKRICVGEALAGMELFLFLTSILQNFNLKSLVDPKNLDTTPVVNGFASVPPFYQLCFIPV
Chain of hERG (KCNH2) (Q12809 whole entry): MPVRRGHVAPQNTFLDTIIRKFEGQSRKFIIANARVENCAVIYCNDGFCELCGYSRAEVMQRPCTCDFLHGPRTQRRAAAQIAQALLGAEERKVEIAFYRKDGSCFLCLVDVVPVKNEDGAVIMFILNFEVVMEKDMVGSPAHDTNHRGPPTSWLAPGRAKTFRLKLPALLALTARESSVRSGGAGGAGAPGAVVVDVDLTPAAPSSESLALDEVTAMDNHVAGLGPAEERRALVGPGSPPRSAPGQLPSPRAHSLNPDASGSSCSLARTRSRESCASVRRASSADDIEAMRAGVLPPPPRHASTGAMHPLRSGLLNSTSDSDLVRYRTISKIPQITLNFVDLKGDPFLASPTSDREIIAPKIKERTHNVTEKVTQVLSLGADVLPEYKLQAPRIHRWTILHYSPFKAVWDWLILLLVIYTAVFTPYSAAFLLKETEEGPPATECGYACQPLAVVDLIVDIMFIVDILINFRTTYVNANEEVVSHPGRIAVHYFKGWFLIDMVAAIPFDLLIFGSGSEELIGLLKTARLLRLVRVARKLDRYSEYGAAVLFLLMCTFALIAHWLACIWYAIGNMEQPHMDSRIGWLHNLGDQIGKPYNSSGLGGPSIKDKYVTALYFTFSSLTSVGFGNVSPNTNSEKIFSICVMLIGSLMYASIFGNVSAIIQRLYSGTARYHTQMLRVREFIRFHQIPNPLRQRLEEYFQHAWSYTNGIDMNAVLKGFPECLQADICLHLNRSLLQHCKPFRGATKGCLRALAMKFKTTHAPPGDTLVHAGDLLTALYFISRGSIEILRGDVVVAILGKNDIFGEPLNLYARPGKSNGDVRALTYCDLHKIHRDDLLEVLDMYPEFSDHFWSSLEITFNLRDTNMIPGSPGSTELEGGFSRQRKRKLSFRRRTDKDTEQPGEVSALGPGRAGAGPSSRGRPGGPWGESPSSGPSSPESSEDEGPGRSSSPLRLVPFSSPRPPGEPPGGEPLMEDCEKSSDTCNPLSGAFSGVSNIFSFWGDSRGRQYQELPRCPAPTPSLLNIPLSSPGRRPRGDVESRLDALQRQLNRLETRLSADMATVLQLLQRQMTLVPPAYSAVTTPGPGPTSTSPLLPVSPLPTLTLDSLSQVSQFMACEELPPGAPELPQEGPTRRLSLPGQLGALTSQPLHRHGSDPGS
Chain of Voltage-gated inwardly rectifying potassium channel KCNH2 (Q12809 whole entry): as above
Chain of Cytochrome P450 2C19 (P33261 whole entry): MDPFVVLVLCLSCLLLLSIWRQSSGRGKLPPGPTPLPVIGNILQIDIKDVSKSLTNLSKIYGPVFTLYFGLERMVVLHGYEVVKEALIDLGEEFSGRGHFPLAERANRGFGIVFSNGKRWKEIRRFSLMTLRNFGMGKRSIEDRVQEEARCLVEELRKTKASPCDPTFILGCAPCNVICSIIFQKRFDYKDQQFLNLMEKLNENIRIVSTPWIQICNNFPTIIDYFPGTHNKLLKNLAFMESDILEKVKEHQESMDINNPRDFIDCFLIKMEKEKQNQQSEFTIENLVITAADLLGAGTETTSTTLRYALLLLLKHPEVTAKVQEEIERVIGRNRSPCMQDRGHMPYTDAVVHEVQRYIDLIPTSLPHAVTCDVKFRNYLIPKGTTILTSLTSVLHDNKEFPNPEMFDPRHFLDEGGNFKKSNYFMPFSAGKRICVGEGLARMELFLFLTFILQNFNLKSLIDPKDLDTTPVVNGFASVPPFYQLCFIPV
Chain of Cytochrome P450 3A4 (P08684 whole entry): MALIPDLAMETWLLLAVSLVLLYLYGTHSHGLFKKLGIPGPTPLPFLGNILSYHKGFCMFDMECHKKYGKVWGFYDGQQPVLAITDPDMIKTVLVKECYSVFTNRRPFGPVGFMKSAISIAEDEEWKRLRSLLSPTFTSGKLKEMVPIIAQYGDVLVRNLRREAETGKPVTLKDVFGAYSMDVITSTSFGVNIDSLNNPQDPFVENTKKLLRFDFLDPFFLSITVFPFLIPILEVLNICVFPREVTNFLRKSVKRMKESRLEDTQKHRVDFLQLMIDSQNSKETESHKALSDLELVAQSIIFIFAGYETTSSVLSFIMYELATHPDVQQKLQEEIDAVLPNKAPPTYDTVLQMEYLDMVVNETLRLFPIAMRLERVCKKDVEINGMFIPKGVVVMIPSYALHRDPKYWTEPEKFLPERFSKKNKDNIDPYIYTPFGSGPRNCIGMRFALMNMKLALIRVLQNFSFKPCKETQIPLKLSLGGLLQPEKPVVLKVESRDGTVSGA

Question: With `COc1c(C#N)ccc2[nH]c(-c3cn4c(n3)[C@H](c3cccc(F)c3C)OCC4)cc12` as the molecule, how does the concentration at 4 h [1] read?
Answer: The concentration at 4 h was 8.2 to 12.1 µM.

Question: And the IC50 (Gamma-secretase)?
Answer: Its IC50 is 0.014 µM.

Question: And the concentration at 4 h [2]?
Answer: Its concentration at 4 h is 8.25 to 12 µM.

Question: What about the inhibition in vivo at 30 mg/kg (Mus musculus [3]) of the same molecule?
Answer: Its inhibition in vivo at 30 mg/kg is 66%.

Question: What about the IC50 (Cytochrome P450 2C8) of the same molecule?
Answer: The IC50 was 1.3 µM.

Question: And the inhibition at 3 µM (hERG (KCNH2))?
Answer: Its inhibition at 3 µM is 31%.

Question: And the Cmax [4]?
Answer: The Cmax was 2.4 µM.

Question: And the Kp at 4 h [5]?
Answer: The Kp at 4 h was 1.46.

Question: And the Activity [6]?
Answer: Its Activity is “Non-Toxic”.

Question: What about the IC50 (Cytochrome P450 2D6) of the same molecule?
Answer: The IC50 was 9.8 µM.

Question: And the Activity [7]?
Answer: Its Activity is “Non-Toxic”.

Question: What about the IC50 (Cytochrome P450 2C19) of the same molecule?
Answer: Its IC50 is 8.3 µM.

Question: And the Tmax [8]?
Answer: Its Tmax is 1.6 h.

Question: And the Activity [9]?
Answer: Its Activity is “Non-Toxic”.

Question: And the Activity (Mus musculus [10])?
Answer: The Activity was 40%.

Question: What about the IC50 (Cytochrome P450 3A4) of the same molecule?
Answer: The IC50 was over 10 µM.

Question: What about the Activity [11] of the same molecule?
Answer: Its Activity is “Non-Toxic”.

Question: What about the metabolised at 0.25 h, 1 µM [12] of the same molecule?
Answer: The metabolised at 0.25 h, 1 µM was 27%.

Question: And the IC50 (Cytochrome P450 1A2)?
Answer: Its IC50 is over 10 µM.

Question: What about the solubility kinetic [13] of the same molecule?
Answer: The solubility kinetic was 6 µM (≈ 2.41 µg/mL).

Question: What about the IC50 (Cytochrome P450 2C9) of the same molecule?
Answer: The IC50 was 5.9 µM.

Question: And the logP [14]?
Answer: Its logP is 4.19.

Question: And the Activity (Canis familiaris [15])?
Answer: The Activity was 40%.

Question: What about the inhibition in vivo at 10 mg/kg (Canis familiaris [16]) of the same molecule?
Answer: The inhibition in vivo at 10 mg/kg was 37%.

Question: And the IC50 [17]?
Answer: The IC50 was 0.017 µM.

Question: What about the Fu [18] of the same molecule?
Answer: Its Fu is 0.22%.

Question: What about the IC50 [19] of the same molecule?
Answer: The IC50 was 5.29 µM.

Question: And the “Drug uptake(free)” value [20]?
Answer: The value was 0.026 µM.

Question: And the metabolised at 0.25 h, 1 µM [21]?
Answer: The metabolised at 0.25 h, 1 µM was 29%.

Question: What about the metabolised at 0.25 h, 1 µM [22] of the same molecule?
Answer: Its metabolised at 0.25 h, 1 µM is 18%.
